From PubChem BioAssay
ALR H2O2 inh: human ALR oxidase inhibition via reduced H2O2; purified ALR, DTT oxidation, H2O2 HRP-luminol luminescence; hit rate 3.8% among 290,000; inhibition, % (no concentration beside the values); P55789;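 active = mean replicate inhibition above about 79%, with every replicate also reaching it, limit read from the data; inconclusive = only one of the two criteria met; inactive = mean below limit and not every replicate reaching it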
Target sequence (P55789 whole entry, looked up): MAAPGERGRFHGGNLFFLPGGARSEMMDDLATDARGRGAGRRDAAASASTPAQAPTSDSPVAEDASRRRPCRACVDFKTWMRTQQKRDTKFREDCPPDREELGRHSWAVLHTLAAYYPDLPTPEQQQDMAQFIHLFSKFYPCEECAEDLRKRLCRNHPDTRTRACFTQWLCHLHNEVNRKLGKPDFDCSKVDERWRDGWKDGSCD
HSF1 activator: increases HSF-1 driven luciferase reporter signal | NIH3T3-HGL HSF-1 luciferase reporter, MG132, 8 h; 100% = twice DMSO control signal | AID 504408 | hit rate 1.7% among 300,000 | activation, % at 9 µM;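 active = mean replicate activation of at least 50% with a set share of replicates each reaching 50%; inconclusive = only one of those two conditions met; inactive = mean below 50% and too few replicates reaching it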;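 note: 0% = median of the neutral control wells and 100% = twice that signal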
AI-2 QS modul: Vibrio harveyi AI-2 quorum sensing modulation | hit rate 0.4% among 300,000 | AID 2094 | activity change, % at 7.5 µM | Vibrio harveyi JMH597 AI-2 luminescence/OD600 ratio, 9 h; stronger effect = lower value; strain lacks LuxN and CqsS sensors; 0 = neutral-control median; in the data active = activity change below about -75%, passing the limit was not always enough; inconclusive = no clear call, values can overlap the other calls;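 note: luminescence divided by OD600 gain over 9 h not by final OD600 alone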
PHOSPHO1 inh: blocks human PHOSPHO1 phosphatase activity; Q8TCT1; recombinant PHOSPHO1, absorbance phosphatase assay; inhibition, % at 13.3 µM; hit rate 1.1% among 290,000; AID 1565; in the data active = inhibition above about 60%
Target sequence (Q8TCT1 whole entry, looked up): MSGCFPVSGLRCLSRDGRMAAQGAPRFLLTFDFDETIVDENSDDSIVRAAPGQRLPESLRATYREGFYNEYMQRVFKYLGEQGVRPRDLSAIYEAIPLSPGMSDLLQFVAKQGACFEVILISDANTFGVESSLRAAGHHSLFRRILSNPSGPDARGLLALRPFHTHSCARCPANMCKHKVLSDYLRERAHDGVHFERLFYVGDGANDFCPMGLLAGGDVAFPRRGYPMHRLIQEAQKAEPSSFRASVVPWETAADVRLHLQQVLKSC
core dimer inh: blocks dimerization of HCV core protein; TR-FRET GST/Flag-core106 dimerization, 1536-well; hit rate 0.33% among 300,000; inhibition, % at 5 µM;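 active = inhibition above the mean of all tested compounds plus 3 SD, set per screening campaign, cut at about 45% in these data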
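System – GST-tagged and Flag-tagged HCV core protein residues 1-106 · Repeats – one well for each compound · Technique – TR-FRET 671 and 617 nm emission · Doses – one concentration, 5 µM, in 0.5% DMSO · Times – 4 h, 22.5 °C incubation · Also added – Eu donor and XL665 acceptor anti-tag antibodies · Measure – percent inhibition of core106 dimerization signal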
HSF1 inh: HSF1 inhibition. hit rate 0.77% among 300,000. NIH3T3-HGL HSE-luciferase, MG132-induced, luminescence 8 h; stronger effect = lower value. activity change, negative = inhibition, % at 7.5 µM (by protocol). AID 2098;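 active = more than half of replicate wells show activity change below -50%, luminescence cut by over half; inconclusive = some wells, but at most half, below -50%; inactive = no replicate well below -50%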;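 note: luciferase reports HSF-1 transcriptional activity via heat shock element; 0% = median of DMSO wells and -100% = zero luminescence signal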
An asterisk follows results filed as active; ? = inconclusive; . = no result shown. Only some compounds are listed: those with a hit (about 6.8% of all), similar ones and a draw of the others.

SMILES | ALR H2O2 inh | HSF1 activator | AI-2 QS modul | PHOSPHO1 inh | core dimer inh | HSF1 inh
O=C(/C(=C/c1ccc(Cl)cc1)c1nc2ccccc2[nH]1)c1cccs1 | 2.7 | 240.6* | 22.7 | 13.1 | 17.0 | 175.3
O=C(NCc1nnc(SCc2ccc(C(F)(F)F)cc2)n1-c1ccccc1)C12CC3CC(CC(C3)C1)C2 | -17.4 | 26.1 | 36.8 | -6.2 | 11.7 | 2.1
CCCC(=O)NC1=C(Cl)C(=O)c2ccccc2C1=O | . | 90.8* | . | . | . | 90.8*
CC1(C(=O)NCCCNc2ncc(C(F)(F)F)cc2Cl)C=CC2(CCCCC2)N1C(=O)c1ccccc1 (configuration not stated) | . | -76.7 | 3.2 | . | . | -69.0*
O=c1cc(-c2ccccc2)nc2c(-c3ccccc3)c(C(F)(F)F)[nH]n12 | . | 17.5 | -17.0 | 29.0 | 7.6 | 0.7
COc1ccc(C(=O)O/N=C2\CCS(=O)(=O)c3sccc32)cc1 | -2.4 | 5.2 | 13.4 | -19.3 | 0.5 | 0.1
COc1ccccc1N1CCN(C(=O)CSc2ccccc2)CC1 | 98.7* | 17.8 | 6.1 | -2.7 | 1.3 | 11.0
O=C1C(c2ccccc2)=[N+]([O-])c2ccccc21 | 91.4* | 24.4 | 41.0 | . | -113.4 | 17.6
Nc1ccc2nc(-c3cccs3)[nH]c2c1 | 98.9* | 10.0 | -1.2 | -15.8 | -16.3 | 1.3
O=C(c1ccco1)N1CCCC(N2CCN(c3cccc(C(F)(F)F)c3)CC2)C1 (configuration not stated) | 2.8 | -0.5 | 25.1 | 42.6 | -1.3 | -2.8
COc1cc(OC)cc(C(=O)Nc2ccc(S(=O)(=O)Nc3cc(C)nc(C)n3)cc2)c1 | 85.2* | 4.8 | 30.0 | 3.2 | 2.2 | 4.2
COc1ccc(Br)cc1CNc1ccc(O)cc1 | 98.3* | . | . | 37.3 | -10.9 | .
NC(=O)N/N=C/c1cccc(OCc2ccc(F)cc2)c1 | 2.3 | -78.4 | 3.9 | -30.9 | -4.7 | -73.6*
COc1ccc(CNC(=O)CSc2nc3ccccc3n2C(C)=O)cc1 | -17.2 | -3.8 | 7.5 | 25.3 | 8.9 | 4.8
Cc1ccc(O)c(-c2cc3ccccc3[nH]2)c1 | 98.6* | 43.9 | 13.1 | 19.9 | -14.3 | 24.6
CCC(C)NC(=O)c1ccc2c(Cl)c3c(nc2c1)CCC3 (configuration not stated) | 0.2 | 39.8 | -5.2 | 19.5 | -3.3 | 5.6
COc1cc(C(=O)NC(C)Cc2ccccn2)ccc1OC1CCN(C(C)=O)CC1 (configuration not stated) | . | -36.0 | 12.9 | 26.5 | . | -18.8
Cc1ccc(C)c(N2CCN(C(=O)CCn3c(=S)[nH]c4cc5c(cc4c3=O)OCO5)CC2)c1 | 26.5 | 12.7 | 33.3 | 70.2* | 22.6 | 3.9
O=c1c(-c2ccccc2)c(O)c2ccccc2n1-c1ccccc1 | 16.1 | -2.2 | 20.4 | . | 6.6 | -2.8
O=C(CC1SC(=Nc2cccc3ccccc23)N(Cc2ccccn2)C1=O)Nc1ccccc1Br (configuration not stated) | 0.8 | 7.6 | 14.8 | -22.7 | 13.3 | 5.8
O=C(COc1ccc(NS(=O)(=O)c2ccc(F)cc2)cc1)N1CCOCC1 | . | -3.8 | 19.0 | 7.6 | -6.1 | -1.4
Nc1nc(NCCCN2CCOCC2)nc(Nc2cccc(Cl)c2)c1[N+](=O)[O-] | -2.1 | 1.9 | 22.3 | -3.6 | -1.1 | 2.7
Oc1ccc(-c2nc3ccccc3s2)cc1 | 90.4* | 33.8 | 15.2 | 7.2 | 5.4 | 20.2
CCCCCc1cc(=O)oc2c(C(CCN3CCCC3)c3ccc(N(C)C)cc3)c(OC)cc(OC)c12 (configuration not stated) | . | 1.4 | 2.7 | 26.5 | 0.0 | 0.5
O=c1cc(CSc2nnc(-c3cccs3)n2Cc2ccccc2)nc2sc3ccccc3n12 | -14.2 | 0.3 | 23.8 | 69.4* | 59.6* | -4.3
SMILES | ALR H2O2 inh | HSF1 activator | AI-2 QS modul | PHOSPHO1 inh | core dimer inh | HSF1 inh
O=C(Cn1nc(C(F)(F)F)cc1C1CC1)NCc1ccccc1F | . | -1.1 | 11.0 | -2.7 | 2.6 | 3.9
O=C(Sc1cccc2cccnc12)c1ccccc1Br | . | 207.4* | 7.2 | 15.0 | 2.4 | 137.9
Clc1ccc(CSc2nc3ccncc3[nH]2)cc1 | 89.8* | 55.9* | ? | 2.7 | 2.7 | 22.9
O=C(NCc1ccc(Cl)cc1)c1ccc(CNc2c(N3CCCC3)c(=O)c2=O)cc1 | . | -5.2 | 8.6 | 12.9 | 1.5 | -7.7
COc1cc(CNc2ccc3[nH]c(=O)[nH]c3c2)ccc1OCc1ccccc1 | 68.0 | 29.3 | 34.5 | 19.1 | -28.8 | 9.8
Cc1cc(C)c(NC(=O)C(C)c2cccc(C(=O)c3ccccc3)c2)c(C)c1 (configuration not stated) | -18.5 | 2.1 | 19.7 | -19.0 | 14.1 | 3.8
Nc1ccc(N2CCCCCC2)cc1 | 98.5* | . | . | 39.1 | -11.9 | .
C=C1c2cc3c(cc2NC(=S)N1Cc1ccccc1)OCO3 | 12.2 | 6.7 | -12.2 | 69.9* | 11.3 | 7.2
O=C(NCC(c1ccco1)N1CCc2ccccc21)c1ccccc1Br (configuration not stated) | 44.6 | 8.4 | 6.2 | . | 1.1 | 5.2
CCn1cc(C(=O)NCCCOC(C)C)c(=O)c2cc(S(=O)(=O)N3CCC(C)CC3)ccc21 | -1.3 | -5.2 | . | 14.4 | 4.0 | -14.2
O=C(NCc1ccccn1)C(=O)NCC(c1ccco1)N1CCN(c2ccc(F)cc2)CC1 (configuration not stated) | 98.0* | -4.1 | 21.7 | -2.4 | 0.7 | 0.0
CC(C)Oc1ccc(CSC(=N)N)cc1 | 98.2* | -5.6 | 22.7 | 25.7 | 1.2 | -8.4
Cc1ccc(CNC(=O)Cn2ccc3ccccc3c2=O)o1 | -4.8 | 64.3* | 15.2 | -22.3 | -1.1 | 13.0
O=C1CC(Cc2ccccc2)C(=O)N1Cc1ccco1 (configuration not stated) | 24.1 | 8.0 | 5.2 | 1.3 | 31.5 | 8.8
COc1cccc(-n2c(SC3CCOC3=O)nc3ccccc3c2=O)c1 (configuration not stated) | 94.6* | -21.4 | 17.0 | -5.6 | -0.2 | -7.8
Cn1nc(C(C)(C)C)cc1C(=O)Sc1cccc(Br)c1 | 98.6* | 27.2 | -9.0 | 36.4 | 0.1 | 18.0
Cc1ccc(CNc2ccc(N3CCOCC3)c(Cl)c2)cc1 | 35.3 | -0.9 | 17.0 | 24.7 | -9.2 | 2.7
OC(C#Cc1ccccn1)c1cccs1 (configuration not stated) | ? | 11.3 | 5.9 | 60.5* | -1.1 | -1.0
COc1ccc([C@H]2CC(=O)C=C(c3cccc(OC(F)(F)F)c3)C2)cc1 | -7.9 | . | . | . | . | .
N#CC1=C(SCC(=O)c2ccccc2)NC2=C(C(=O)CCC2)C1c1ccco1 (configuration not stated) | 87.5* | 33.5 | 49.8 | -20.1 | -4.0 | 14.1
Cc1ccc(S(=O)(=O)Nc2cc(C)c(O)c(S(=O)(=O)c3ccc(C)cc3)c2)cc1 | 20.8 | -1.2 | 9.9 | -16.5 | 2.5 | -4.7
CC1(C)CC2CC(C)(CN2C(=O)COc2cccc3ccccc23)C1 (configuration not stated) | -3.8 | 8.0 | 10.0 | -4.4 | 14.4 | 4.1
